Data set [1] has as its system Mus musculus. The data set is described as follows: Increase of exploratory behavior of mice by administering compound perorally. The class given is functional. Summed up:
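Male Swiss mice (18-20 g) were dosed orally in 0.5% carboxymethylcellulose and placed singly in photobeam boxes with two crossed beams. Beam breaks were counted over the first 5 min. ED50 is the dose raising counts by 50% over vehicle controls, fitted by least squares from four groups of 10 mice on doses spaced by ratio 2.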

For data set [2], the system named is Mus musculus. The data set is described as follows: Toxicity administered perorally was measured in mice. It counts as organism-based. The note with it: in vivo, po. The gist of the method: (§1)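 Male Swiss mice (18-20 g) were given compound orally in 0.5% carboxymethylcellulose, in groups of four at 200, 400, 800 and 1600 mg/kg. LD50 was taken from mortality; vehicle controls were included.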

A short description of data set [3]: Ratio of LD50/ED50. The class given is ADME.
Data set [4] deals with Mus musculus. As to the kind of experiment: Toxicity was measured as Lethal Dose 50 by administering to mice perorally. It counts as organism-based. The note with it: in vivo, po. The gist of the method:
as §1

For data set [5], the species on record is Cavia porcellus. The data set is described as follows: In vitro antihistaminic activity was determined by histamine induced contraction of guinea pig ileum. The class given is functional. The note with it: for Kb: Cavia porcellus, Ileum, read-out: pA2 (converted). Summed up:
(§2)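 Terminal ileum strips from guinea pigs (250-300 g) killed by a blow to the neck were hung in Tyrode solution at 32 °C, gassed with 95% O2/5% CO2.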

Data set [6] relates to Canis familiaris. As to the kind of experiment: Sympathomimetic action was evaluated from the increase of the femoral arterial blood pressure and of the cardiac uM/kg changes were < 10%. The class given is functional, Canis lupus familiaris. The gist of the method: (§3)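 Mongrel dogs of both sexes were given compound intravenously in 0.5% carboxymethylcellulose. Hypertension and tachycardia were recorded. Values are doses in μmol/kg.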

For data set [7], the species on record is Cavia porcellus. The data set is described as follows: In vitro anticholinergic activity was determined by acetylcholine induced contraction of guinea pig ileum. The class given is functional. The following applies: read-out: pA2 (converted). The gist of the method: as §2
Data set [8] in a line: Group toxicity is the ratio of the LD50 values of isolated mice to that of grouped mice. The class given is organism-based. The following applies: mouse, in vivo; read-out: Group toxicity. Summed up:
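Male Swiss mice (18-20 g) were dosed orally in 0.5% carboxymethylcellulose. Groups of 10 were then either crowded in small boxes (8.5 × 18 × 8.5 cm, four air holes) or kept isolated under usual housing, and mortality was read at 6 h. Ratio = LD50 isolated / LD50 grouped, from six doses spaced by ratio 2, computed by Kärber's method.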

The subject of data set [9] is Mus musculus. The data set is described as follows: Narcosis antagonism was measured as the dose required to lower by 50% the duration of narcosis in mice after peroral administration. The class given is functional. The following applies: po.
For data set [10], the species on record is Rattus norvegicus. The data set is described as follows: Anorexic activity was measured as the dose required to lower by 50% the consumption of control group in rat; No activity at this dose. It counts as functional. The gist of the method: (§4)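 Male Wistar rats (100-120 g) given chocolate milk to drink for 6 h once a week over 6 weeks. In the last 4 weeks, compounds in 0.5% aqueous carboxymethylcellulose were given orally before each session in a Latin square design. ED50 is the dose cutting consumption by 50% vs vehicle controls, fitted by least squares from three groups (24 rats) on doses spaced by ratio 2.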

For data set [11], the system named is Canis familiaris. The data set is described as follows: Sympathomimetic action was evaluated from the increase of the femoral arterial blood pressure and of the cardiac uM/kg changes were <10%. The class given is functional, Canis lupus familiaris. The gist of the method: as §3
The subject of data set [12] is Canis familiaris. As to the kind of experiment: Sympathomimetic action was evaluated from the increase of the cardiac rhythm after intravenous injection in dog. It counts as functional, Canis lupus familiaris. The gist of the method:
as §3

The subject of data set [13] is Canis familiaris. The data set is described as follows: Sympathomimetic action was evaluated from the increase of the femoral arterial blood pressure after intravenous injection in dog. The class given is functional, Canis lupus familiaris. The gist of the method: as §3
For data set [14], the species on record is Rattus norvegicus. The data set is described as follows: Anorexic activity was measured as the dose required to lower by 50% the consumption of control group in rat. The class given is functional. The gist of the method: as §4

Structures are written as SMILES. Structures can show the parent of a compound that is named as a salt. A value given as a limit tells only on which side of the number the result lay.

In turn, `Cl.N#CCCN1CCN(CCOC(c2ccccc2)c2ccccc2)CC1` returned an ED50 in data set [1] of 0.1 mmol/kg. In data set [2], this compound came in with an LD50 of 0.7 mmol/kg. Also, the selectivity ratio in data set [3] came out at 7.

`CCOC(=O)CCN1CCN(CCOC(c2ccccc2)c2ccc([N+](=O)[O-])cc2)CC1.Cl` (configuration not stated) yielded an ED50 in data set [1] of 0.5 mmol/kg. Besides, the LD50 in data set [4] turned out to be 3 M/kg.

Compound `Cl.NC(=O)CCN1CCN(CCOC(c2ccccc2)c2ccccc2)CC1` gave an ED50 in [1] of 0.17 mmol/kg. Besides, the LD50 in data set [2] is listed as 2.1 mmol/kg. Moreover, in [3], the selectivity ratio worked out at 12.

Compound `CCOC(=O)CCN1CCN(CCOC(c2ccccc2)c2ccccc2Cl)CC1.Cl` (configuration not stated) showed a pA2 in data set [5] of 7.25. The 50% effective dose (ED50) in [1] turned out to be 0.5 mmol/kg. This compound also had an LD50 in data set [2] of 3.2 mmol/kg.

In the case of `CCOC(=O)CCN1CCN(CCOC(c2ccc(F)cc2)c2ccc(F)cc2)CC1.Cl`, in [6], the Activity stood at 0. In addition, the values for the Kb in data set [7] and in data set [5] were 0.309 µM and 0.00724 µM, respectively. Further, the values for the selectivity ratio in data set [8] and in [3] were 0.4 and 20, respectively. Moreover, the ED50 in data set [1] was 0.06 mmol/kg; in data set [9] it was roughly 200 µmol/kg. This compound showed an LD50 in data set [2] of 1.2 mmol/kg.

`Cl.O=C(O)CCCN1CCN(CCOC(c2ccccc2)c2ccccc2)CC1` had an ED50 in data set [1] of 0.17 mmol/kg. This compound also yielded an LD50 in data set [2] of 3.4 mmol/kg.

The compound `CCOC(=O)CCN1CCN(CCCOC(c2ccccc2)c2ccccc2)CC1.Cl` returned an ED50 in data set [1] of 0.1 mmol/kg. Besides, the LD50 in [2] is on record as 1.8 mmol/kg. Also, the selectivity ratio in [3] turned out to be 18.

In the case of `O=C(CN1CCN(CCOC(c2ccccc2)c2ccccc2)CC1)N1CCN(Cc2ccc3c(c2)OCO3)CC1.O=C(O)/C=C\C(=O)O.O=C(O)/C=C\C(=O)O`, the LD50 in data set [2] came to 0.7 mmol/kg. Also, in data set [3], the selectivity ratio stood at 23.

Consider `O=C(CN1CCN(CCOC(c2ccccc2)c2ccccc2)CC1)N1CCOCC1.O=C(O)/C=C\C(=O)O.O=C(O)/C=C\C(=O)O.O=C(O)/C=C\C(=O)O`, for which the 50% effect level in data set [1] (ED50) was put at a dose of 0.15 mmol/kg. The LD50 in data set [2] came out at 1.2 mmol/kg. Besides, the selectivity ratio in [3] was found to be 8.

In the case of `O=C(O)/C=C\C(=O)O.O=C(O)/C=C\C(=O)O.O=C(O)CN1CCN(CCOC(c2ccccc2)c2ccc(F)cc2)CC1` (configuration not stated), in [1], the ED50 amounted to 0.1 mmol/kg. The LD50 in data set [2] is listed as 2.8 mmol/kg. In addition, the selectivity ratio in [3] came out at 28.

Take `O=C(O)/C=C\C(=O)O.O=C(O)/C=C\C(=O)O.O=C(O)CCN1CCN(CCOC2c3ccccc3-c3ccccc32)CC1`: it took a dose of 0.23 mmol/kg to reach the 50% effect level in data set [1] (ED50). Moreover, in data set [2], the LD50 is 2.3 mmol/kg. Besides, the selectivity ratio in [3] is 10.

With `O=C(O)/C=C\C(=O)O.O=C(O)/C=C\C(=O)O.O=C(O)CCN1CCN(CCOC(c2ccccc2)c2ccc(Cl)cc2)CC1` (configuration not stated), the median effective dose (ED50) in data set [1] was determined as 0.05 mmol/kg. For the same compound, the LD50 in [2] was found to be 1.6 mmol/kg. Moreover, the selectivity ratio in [3] amounted to 32.

Consider `COc1cc(C(OCCN2CCN(CCC(=O)O)CC2)c2ccccc2)cc(OC)c1OC.O=C(O)/C=C\C(=O)O.O=C(O)/C=C\C(=O)O` (configuration not stated), for which the ED50 in data set [1] was found to be 0.5 mmol/kg. The compound further came in with an LD50 in data set [2] of 2.3 mmol/kg.

On to `O=C(O)/C=C\C(=O)O.O=C(O)/C=C\C(=O)O.O=C(O)CCN1CCN(CCOC(c2ccccc2)c2cccc(C(F)(F)F)c2)CC1` (configuration not stated), for which the 50% effect level in data set [1] (ED50) was put at a dose of 0.3 mmol/kg. This compound came in with an LD50 in data set [2] of 1.8 mmol/kg. Moreover, in data set [3], the selectivity ratio worked out at 6.

Consider `O=C(O)/C=C\C(=O)O.O=C(O)/C=C\C(=O)O.O=C(O)CCN1CCN(CCOC(c2ccccc2)c2ccc(F)cc2)CC1` (configuration not stated), for which the Activity in [6] is listed as 0. For the same compound, the Kb in data set [7] was 7.24 µM; in [5], 0.224 µM. The selectivity ratio in [8] stood at 1.7; in [3] it was 37. In addition, the 50% effective dose (ED50) was 0.04 mmol/kg in data set [1], greater than 60 µmol/kg in [10] and greater than 650 µmol/kg in [9]. In addition, the LD50 in data set [2] was 1.3 mmol/kg.

In data set [1], `COc1ccccc1C(OCCN1CCN(CCC(=O)O)CC1)c1ccccc1.O=C(O)/C=C\C(=O)O.O=C(O)/C=C\C(=O)O` (configuration not stated) yielded an ED50 of 0.5 mmol/kg. Further, the LD50 in [2] amounted to 2.2 mmol/kg.

Take `O=C(O)/C=C\C(=O)O.O=C(O)/C=C\C(=O)O.O=C(O)CCCCN1CCN(CCOC(c2ccccc2)c2ccc(F)cc2)CC1` (configuration not stated): the 50% effect level in [1] (ED50) was put at a dose of 0.05 mmol/kg. The compound further displayed an LD50 in data set [2] of 2.2 mmol/kg. Also, the selectivity ratio in [3] was determined as 40.

In data set [1], `O=C(O)/C=C\C(=O)O.O=C(O)/C=C\C(=O)O.O=C(O)CCCN1CCN(CCOC(c2ccccc2)c2ccc(F)cc2)CC1` (configuration not stated) yielded an ED50 of 0.06 mmol/kg. This compound displayed an LD50 in [2] of 1.9 mmol/kg. Further, the selectivity ratio in [3] turned out to be 34.

`CCCC(OCCN1CCN(CCC(=O)O)CC1)c1ccccc1.O=C(O)/C=C\C(=O)O.O=C(O)/C=C\C(=O)O` (configuration not stated): the values for the Kb in data set [7] and in [5] were 1.95 µM and 3.55 µM, respectively. In data set [1], this compound came in with an ED50 of 0.1 mmol/kg. For the same compound, in data set [2], the LD50 was greater than 2.8 mmol/kg. In data set [3], the selectivity ratio is greater than 28.

The compound `O=C(O)/C=C\C(=O)O.O=C(O)/C=C\C(=O)O.O=C(O)CCN1CCN(CCOC(c2ccc(F)cc2)c2ccc(F)cc2)CC1` displayed an ED50 in [1] of 0.05 mmol/kg. In [2], this compound displayed an LD50 of 1.1 mmol/kg. In addition, the selectivity ratio in data set [3] is 23.

In the case of `Cc1ccc(C(OCCN2CCN(CCC(=O)O)CC2)c2ccccc2)cc1.O=C(O)/C=C\C(=O)O.O=C(O)/C=C\C(=O)O` (configuration not stated), the ED50 in [1] was found to be 0.16 mmol/kg. For the same compound, the LD50 in data set [2] amounted to 2.3 mmol/kg. Also, in data set [3], the selectivity ratio was found to be 14.

As to `O=C([O-])CCN1CCN(CCOC(c2ccccc2)c2ccccc2)CC1.[Na+]`, in data set [11], the Activity is 0. For the same compound, the Kb in data set [7] is 115 µM; in [5] it was 0.759 µM. In addition, the selectivity ratio in data set [8] turned out to be 0.6; in data set [3], 17. For the same compound, the results for the ED50 in data set [1] and in data set [9] were 0.21 mmol/kg and greater than 500 µmol/kg, respectively. In [2], this compound had an LD50 of 3.6 mmol/kg.

Turning to `O=C([O-])CN1CCN(CCOC(c2ccccc2)c2ccccc2)CC1.[Na+]`, the 50% effect level in [1] (ED50) was put at a dose of 0.5 mmol/kg. Moreover, the LD50 in data set [2] is recorded as 4.3 mmol/kg.

In data set [1], `O=C(O)CCN1CCN(CCOCc2ccccc2)CC1` yielded an ED50 of 0.5 mmol/kg. In addition, in [2], the LD50 is on record as greater than 5.5 mmol/kg.

Take `CC(N)Cc1ccccc1.O=S(=O)(O)O` (racemic) [AMPHETAMINE SULFATE]: the Increase turned out to be 30% in data set [12] and 50% in data set [13]. The results for the Kb in [7] and in [5] were greater than 1000 µM and 13.5 µM, respectively. In data set [8], the selectivity ratio came out at 5.3. For the same compound, the ED50 in [14] is 13 µmol/kg; in data set [9], 20 µmol/kg.

With `COc1ccc(CN(CCN(C)C)c2ccccn2)cc1` [PYRILAMINE MALEATE], the Kb in data set [7] was 3.98 µM; in data set [5] it was 0.000417 µM.

Values taken from ChEMBL document CHEMBL1121384, “Synthesis and psychoanaleptic properties of new compounds structurally related to diphenhydramine” (J Med Chem, 1980).
